Data published in paper PMC10765384 (Bioorganic chemistry, 2023).

Key:
[1] = test system: HBV DNA replication in HepAD38 cells; assay: Anti-HBV activity, 7-day assay in HepAD38 cells; assay type: cell-based, hepatitis B virus; conditions: for EC50 / EC90: Hepatitis B virus, HePAD38, 168 h; for EC50: read-out: Anti-HBV activity EC50; for EC90: read-out: Anti-HBV activity EC90; for fold increase of anti-HBV potency compared to GLP-26: HepAD38 EC50 relative to reference GLP-26
[2] = Cytotoxicity, CellTiter 96 assay in PBM cells; assay type: cell-based, human; conditions: human, peripheral blood mononuclear (PBM) cells
Method in brief: (§1)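 Colorimetric non-radioactive cell proliferation read-out (CellTiter 96). CC50 is the test compound concentration that inhibited cell growth by 50%.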

[3] = Cytotoxicity, CellTiter 96 assay in CEM cells; assay type: cell-based, human; conditions: human, T lymphoblast (CEM) cells
Method in brief: as §1

[4] = Cytotoxicity, CellTiter 96 assay in Vero cells; assay type: cell-based, African green monkey; conditions: African green monkey, kidney (Vero) cells
Method in brief: as §1

[5] = Cytotoxicity, CellTiter 96 assay in HepG2 cells; assay type: cell-based, human; conditions: human, hepatocellular carcinoma (HepG2) cells
Method in brief: as §1

C#CCNC(=O)C(=O)c1c(C)c(C(=O)Nc2ccc(F)c(F)c2)n(CC=C)c1C [Compound 5d, 1-Allyl-N-(3,4-difluorophenyl)-3,5-dimethyl-4-(2-oxo-2-(prop-2-yn-1-ylamino)acetyl)-1H-pyrrole-2-carboxamide]
EC50 [1]: 0.003 ± 0.0014 µM
EC90 [1]: 0.128 ± 0.15 µM
CC50 [2]: > 100 µM
CC50 [3]: > 100 µM
CC50 [4]: > 100 µM
CC50 [5]: > 100 µM

C#CC(C)(C)NC(=O)C(=O)c1c(C)c(C(=O)Nc2ccc(F)c(F)c2)n(C)c1C [Compound 9a, N-(3,4-Difluorophenyl)-1,3,5-trimethyl-4-(2-((2-methylbut-3-yn-2-yl)amino)-2-oxoacetyl)-1H-pyrrole-2-carboxamide]
fold increase of anti-HBV potency compared to GLP-26 [1]: 5–30 fold
EC50 [1]: 0.00071 ± 0.00022 µM
EC90 [1]: 0.0082 ± 0.0006 µM
CC50 [2]: 64 ± 26 µM
CC50 [3]: 25 ± 2 µM
CC50 [4]: > 100 µM
CC50 [5]: 91 ± 12 µM

C#CCNC(=O)C(=O)c1c(C)c(C(=O)Nc2ccc(F)c(F)c2)n(Cc2ccccc2)c1C [Compound 5j, 1-Benzyl-N-(3,4-difluorophenyl)-3,5-dimethyl-4-(2-oxo-2-(prop-2-yn-1-ylamino)acetyl)-1H-pyrrole-2-carboxamide]
EC50 [1]: 2.52 µM
EC90 [1]: > 10 µM
CC50 [2]: > 100 µM
CC50 [3]: > 100 µM
CC50 [4]: > 100 µM
CC50 [5]: > 100 µM

C#CC1(NC(=O)C(=O)c2c(C)c(C(=O)Nc3ccc(F)c(F)c3)n(C)c2C)CCCCC1 [Compound 9f, N-(3,4-Difluorophenyl)-4-(2-(1-ethynylcyclohexylamino)-2-oxoacetyl)-1,3,5-trimethyl-1H-pyrrole-2-carboxamide]
fold increase of anti-HBV potency compared to GLP-26 [1]: only a moderate improvement
EC50 [1]: 0.0035 ± 0.0048 µM
EC90 [1]: 0.0074 ± 0.0093 µM
CC50 [2]: 23 ± 13 µM
CC50 [3]: 15 µM
CC50 [4]: 43 µM
CC50 [5]: 42 ± 23 µM

C#CC1(NC(=O)C(=O)c2c(C)c(C(=O)Nc3ccc(F)c(F)c3)n(C)c2C)CC1 [Compound 9d, N-(3,4-Difluorophenyl)-4-(2-(1-ethynylcyclopropylamino)-2-oxoacetyl)-1,3,5-trimethyl-1H-pyrrole-2-carboxamide]
fold increase of anti-HBV potency compared to GLP-26 [1]: 5–30 fold
EC50 [1]: 0.0008 ± 0.0007 µM
EC90 [1]: 0.0061 ± 0.0022 µM
CC50 [2]: > 100 µM
CC50 [3]: > 100 µM
CC50 [4]: > 100 µM
CC50 [5]: > 100 µM

C#CCn1c(C)c(C(=O)C(=O)NC(C#C)(CC)CC)c(C)c1C(=O)Nc1ccc(F)c(F)c1 [Compound 10b, N-(3,4-difluorophenyl)-4-(2-((3-ethylpent-1-yn-3-yl)amino)-2-oxoacetyl)-3,5-dimethyl-1-(prop-2-yn-1-yl)-1H-pyrrole-2-carboxamide]
EC50 [1]: 0.0079 ± 0.0016 µM
EC90 [1]: 0.06 ± 0.041 µM
CC50 [2]: 53 ± 41 µM
CC50 [3]: 76 ± 17 µM
CC50 [4]: > 100 µM
CC50 [5]: 72 ± 39 µM

C#CC1(NC(=O)C(=O)c2c(C)c(C(=O)Nc3ccc(F)c(F)c3)n(C)c2C)CCC1 [Compound 9e, N-(3,4-Difluorophenyl)-4-(2-(1-ethynylcyclobutylamino)-2-oxoacetyl)-1,3,5-trimethyl-1H-pyrrole-2-carboxamide]
fold increase of anti-HBV potency compared to GLP-26 [1]: 5–30 fold
EC50 [1]: 0.0003 ± 0.0004 µM
EC90 [1]: 0.0019 ± 0.0015 µM
CC50 [2]: > 100 µM
CC50 [3]: > 100 µM
CC50 [4]: > 100 µM
CC50 [5]: 98 µM

C#CCNC(=O)C(=O)c1c(C)c(C(=O)Nc2ccc(F)c(F)c2)n(CC)c1C [Compound 5a, N-(3,4-Difluorophenyl)-1-ethyl-3,5-dimethyl-4-(2-oxo-2-(prop-2-yn-1-ylamino)acetyl)-1H-pyrrole-2-carboxamide]
EC50 [1]: 0.0071 ± 0.0062 µM
EC90 [1]: 0.0494 ± 0.0129 µM
CC50 [2]: > 100 µM
CC50 [3]: > 100 µM
CC50 [4]: > 100 µM
CC50 [5]: > 100 µM

C#CCNC(=O)C(=O)c1c(C)c(C(=O)Nc2ccc(F)c(F)c2)n(CC#CC)c1C [Compound 5h, 1-(But-2-yn-1-yl)-N-(3,4-difluorophenyl)-3,5-dimethyl-4-(2-oxo-2-(prop-2-yn-1-ylamino)acetyl)-1H-pyrrole-2-carboxamide]
EC50 [1]: 0.0452 ± 0.0201 µM
EC90 [1]: 0.395 ± 0.327 µM
CC50 [2]: > 100 µM
CC50 [3]: > 100 µM
CC50 [4]: > 100 µM
CC50 [5]: > 100 µM

C#CCNC(=O)C(=O)c1c(C)c(C(=O)Nc2ccc(F)c(F)c2)n(CC#CCC)c1C [Compound 5i, N-(3,4-Difluorophenyl)-3,5-dimethyl-4-(2-oxo-2-(prop-2-yn-1-ylamino)acetyl)-1-(pent-2-yn-1-yl)-1H-pyrrole-2-carboxamide]
EC50 [1]: 0.826 ± 0.172 µM
EC90 [1]: 3.69 µM
CC50 [2]: > 100 µM
CC50 [3]: > 100 µM
CC50 [4]: > 100 µM
CC50 [5]: > 100 µM

C#CC(CC)(CC)NC(=O)C(=O)c1c(C)c(C(=O)Nc2ccc(F)c(F)c2)n(C)c1C [Compound 9c, N-(3,4-Difluorophenyl)-4-(2-(3-ethylpent-1-yn-3-ylamino)-2-oxoacetyl)-1,3,5-trimethyl-1H-pyrrole-2-carboxamide]
fold increase of anti-HBV potency compared to GLP-26 [1]: 5–30 fold
EC50 [1]: 0.0005 ± 0.0003 µM
EC90 [1]: 0.0046 ± 0.0023 µM
CC50 [2]: 26 ± 14 µM
CC50 [3]: 16 µM
CC50 [4]: 42 µM
CC50 [5]: 44 ± 35 µM

C#CCNC(=O)C(=O)c1c(C)c(C(=O)Nc2ccc(F)c(F)c2)n(CCCC)c1C [Compound 5c, 1-Butyl-N-(3,4-difluorophenyl)-3,5-dimethyl-4-(2-oxo-2-(prop-2-yn-1-ylamino)acetyl)-1H-pyrrole-2-carboxamide]
EC50 [1]: 0.0874 ± 0.0037 µM
EC90 [1]: 0.556 ± 0.147 µM
CC50 [2]: > 100 µM
CC50 [3]: > 100 µM
CC50 [4]: > 100 µM
CC50 [5]: > 100 µM

C#CCNC(=O)C(=O)c1c(C)c(C(=O)Nc2ccc(F)c(F)c2)n(C2CC2)c1C [Compound 5e, 1-Cyclopropyl-N-(3,4-difluorophenyl)-3,5-dimethyl-4-(2-oxo-2-(prop-2-yn-1-ylamino)acetyl)-1H-pyrrole-2-carboxamide]
EC50 [1]: 0.0075 ± 0.0078 µM
EC90 [1]: 0.0415 ± 0.012 µM
CC50 [2]: > 100 µM
CC50 [3]: > 100 µM
CC50 [4]: > 100 µM
CC50 [5]: > 100 µM

C#CCNC(=O)C(=O)c1c(C)c(C(=O)Nc2ccc(F)c(F)c2)n(CC#C)c1C [Compound 5g, N-(3,4-Difluorophenyl)-3,5-dimethyl-4-(2-oxo-2-(prop-2-yn-1-ylamino)acetyl)-1-(prop-2-yn-1-yl)-1H-pyrrole-2-carboxamide]
fold increase of anti-HBV potency compared to GLP-26 [1]: > 5 fold
EC50 [1]: 0.00088 ± 0.00043 µM
EC90 [1]: 0.0103 ± 0.006 µM
CC50 [2]: > 100 µM
CC50 [3]: > 100 µM
CC50 [4]: > 100 µM
CC50 [5]: > 100 µM

C#CC(C)(CC)NC(=O)C(=O)c1c(C)c(C(=O)Nc2ccc(F)c(F)c2)n(C)c1C (stereo not shown) [Compound 9b, N-(3,4-Difluorophenyl)-1,3,5-trimethyl-4-(2-(3-methylpent-1-yn-3-ylamino)-2-oxoacetyl)-1H-pyrrole-2-carboxamide]
fold increase of anti-HBV potency compared to GLP-26 [1]: 5–30 fold
EC50 [1]: 0.00015 ± 7e-05 µM
EC90 [1]: 0.0068 ± 0.0034 µM
CC50 [2]: 61 ± 43 µM
CC50 [3]: 10 ± 3 µM
CC50 [4]: 64 ± 16 µM
CC50 [5]: 84 ± 11 µM

C#CCNC(=O)C(=O)c1c(C)c(C(=O)Nc2ccc(F)c(F)c2)n(CC2CC2)c1C [Compound 5f, 1-(Cyclopropylmethyl)-N-(3,4-difluorophenyl)-3,5-dimethyl-4-(2-oxo-2-(prop-2-yn-1-ylamino)acetyl)-1H-pyrrole-2-carboxamide]
EC50 [1]: 0.0522 ± 0.0271 µM
EC90 [1]: 0.0522 ± 0.0271 µM
CC50 [2]: > 100 µM
CC50 [3]: > 100 µM
CC50 [4]: > 100 µM
CC50 [5]: > 100 µM
